Columns and labels:
[1] = system: RAW264.7; assay: Cytotoxicity against mouse RAW264.7 cells assessed as cell viability up to 100 uM after 24 hrs by MTT assay; type: cell-based; conditions: raw264.7, 24 h
Method in brief: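 RAW264.7 macrophages seeded at 1 × 10^4 cells/well, settled 18 h at 37 °C, then exposed to inhibitors up to 100 µM for 24 h. Compounds were predissolved in DMSO and diluted in medium, final DMSO 0.05% (v/v). MTT (4 mg/ml) was added for 4 h at 37 °C, formazan solubilized in DMSO, and absorbance read at 570/630 nm.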

[2] = target: T1, Bromodomain-containing protein 4 (Mus musculus, UniProt Q9ESU6); assay: (§1) Inhibition of BRD4 in LPS-stimulated mouse RAW264.7 cells assessed as inhibition of NF-kappaB-mediated IL-6 expression preincubated for 30 mins followed by LPS stimulation measured after 24 hrs by ELISA; type: cell-based
Method in brief: (§2)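 RAW264.7 cells grown in DMEM/10% FBS at 37 °C, 5% CO2, plated at 3 × 10^5 cells/mL, pretreated with inhibitor for 30 min. Medium was then replaced with LPS (1 µg/mL) plus inhibitor for 24 h. Compounds were diluted from DMSO to 0.28–50000 nM, final DMSO 0.05% (v/v). Supernatant IL-6 was measured by mouse ELISA read at 570 nm.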

[3] = target: Bromodomain-containing protein 4 (Mus musculus) (UniProt Q9ESU6); assay: as §1; type: cell-based; method in brief: as §2
[4] = target: T2, Bromodomain-containing protein 3 (Homo sapiens, UniProt Q15059); assay: Displacement of fluorescein-labeled MS574 from recombinant human BRD3 BrD1 after 1 hr by fluorescence anisotropy assay
T2 sequence (Q15059 whole entry): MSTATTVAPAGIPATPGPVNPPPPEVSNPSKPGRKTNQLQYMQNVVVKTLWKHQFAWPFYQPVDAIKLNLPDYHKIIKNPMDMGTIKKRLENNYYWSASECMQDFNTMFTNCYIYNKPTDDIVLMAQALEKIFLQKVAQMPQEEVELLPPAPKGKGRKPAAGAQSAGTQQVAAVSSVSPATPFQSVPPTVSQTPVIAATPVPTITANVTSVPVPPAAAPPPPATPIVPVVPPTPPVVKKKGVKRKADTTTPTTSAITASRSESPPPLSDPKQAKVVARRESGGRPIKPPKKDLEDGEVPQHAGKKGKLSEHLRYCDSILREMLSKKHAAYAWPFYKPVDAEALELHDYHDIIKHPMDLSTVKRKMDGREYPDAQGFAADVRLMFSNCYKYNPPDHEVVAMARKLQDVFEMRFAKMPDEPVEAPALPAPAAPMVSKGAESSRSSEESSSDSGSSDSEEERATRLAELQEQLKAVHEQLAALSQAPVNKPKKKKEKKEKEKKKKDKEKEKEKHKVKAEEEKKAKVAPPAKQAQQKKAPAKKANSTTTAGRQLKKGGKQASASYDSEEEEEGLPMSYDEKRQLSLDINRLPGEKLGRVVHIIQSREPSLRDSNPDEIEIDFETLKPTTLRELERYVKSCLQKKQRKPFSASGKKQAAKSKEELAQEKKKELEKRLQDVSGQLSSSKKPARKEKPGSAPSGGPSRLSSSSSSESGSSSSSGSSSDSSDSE
Method in brief: (§3)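 Competition fluorescence anisotropy with His-tag-removed recombinant bromodomain (Ni-IDA purified, thrombin cleaved) at 0.25–1 µM, chosen so that 50–80% of probe is bound. FITC-labeled probe at 80 nM (≤2Kd), unlabeled ligand titrated, in PBS pH 7.4, read after 1 h at 25 °C. IC50 from curve fit, converted to Ki with the Nikolovska-Coleska correction to Cheng-Prusoff (one-site competitive). The resolvable Ki is limited by the probe Kd.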

[5] = target: T1, Bromodomain-containing protein 4; assay: (§4) Inhibition of BRD4 in LPS-stimulated mouse RAW264.7 cells assessed as inhibition of NF-kappaB-mediated nitric oxide production preincubated for 30 mins followed by LPS stimulation measured after 24 hrs by spectrophotometric analysis; type: cell-based
Method in brief: (§5)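 RAW264.7 cells in DMEM/10% FBS, plated at 3 × 10^5 cells/mL, pretreated with inhibitor 30 min, then LPS (1 µg/mL) plus inhibitor for 24 h. Inhibitor concentrations 0.28–50000 nM from DMSO stock, final DMSO 0.05% (v/v). Nitrite in the supernatant was measured spectrophotometrically at 520 nm.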

[6] = target: Bromodomain-containing protein 4 (Mus musculus) (UniProt Q9ESU6); assay: as §4; type: cell-based; method in brief: as §5
[7] = target: T3, Bromodomain-containing protein 4 (Homo sapiens, UniProt O60885); assay: Displacement of fluorescein-labeled MS574 from recombinant human BRD4 BrD2 after 1 hr by fluorescence anisotropy assay; method in brief: as §3
[8] = target: T4, Bromodomain-containing protein 7 (Homo sapiens, UniProt Q9NPI1); assay: Displacement of fluorescein-labeled MS226 from recombinant human BRD7 after 1 hr by fluorescence anisotropy assay; method in brief: as §3
T4 sequence (Q9NPI1 whole entry): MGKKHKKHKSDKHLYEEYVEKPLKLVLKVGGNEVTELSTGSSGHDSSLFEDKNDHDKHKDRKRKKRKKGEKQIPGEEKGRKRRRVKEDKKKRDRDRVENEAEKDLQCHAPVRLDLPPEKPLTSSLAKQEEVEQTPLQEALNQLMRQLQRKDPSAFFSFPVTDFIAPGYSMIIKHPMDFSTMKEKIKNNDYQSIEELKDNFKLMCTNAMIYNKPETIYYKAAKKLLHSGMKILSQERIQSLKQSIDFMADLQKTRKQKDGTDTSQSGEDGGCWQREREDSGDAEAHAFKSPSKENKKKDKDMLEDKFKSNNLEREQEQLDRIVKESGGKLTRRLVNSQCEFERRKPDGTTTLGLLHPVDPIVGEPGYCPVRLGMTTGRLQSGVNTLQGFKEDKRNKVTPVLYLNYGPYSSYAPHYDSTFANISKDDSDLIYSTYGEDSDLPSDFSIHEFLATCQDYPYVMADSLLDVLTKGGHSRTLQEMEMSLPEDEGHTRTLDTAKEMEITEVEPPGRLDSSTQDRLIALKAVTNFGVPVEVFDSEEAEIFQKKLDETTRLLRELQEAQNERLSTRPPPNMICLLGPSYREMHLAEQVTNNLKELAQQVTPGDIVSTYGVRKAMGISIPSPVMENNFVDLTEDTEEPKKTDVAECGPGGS

[9] = target: T3, Bromodomain-containing protein 4; assay: Displacement of fluorescein-labeled MS574 from recombinant human BRD4 BrD1 after 1 hr by fluorescence anisotropy assay; method in brief: as §3
[10] = target: CREB-binding protein (Homo sapiens, UniProt Q92793); assay: Displacement of fluorescein-labeled MS226 from recombinant human CBP bromodomain after 1 hr by fluorescence anisotropy assay; method in brief: as §3
Chain of CREB-binding protein (Q92793 whole entry): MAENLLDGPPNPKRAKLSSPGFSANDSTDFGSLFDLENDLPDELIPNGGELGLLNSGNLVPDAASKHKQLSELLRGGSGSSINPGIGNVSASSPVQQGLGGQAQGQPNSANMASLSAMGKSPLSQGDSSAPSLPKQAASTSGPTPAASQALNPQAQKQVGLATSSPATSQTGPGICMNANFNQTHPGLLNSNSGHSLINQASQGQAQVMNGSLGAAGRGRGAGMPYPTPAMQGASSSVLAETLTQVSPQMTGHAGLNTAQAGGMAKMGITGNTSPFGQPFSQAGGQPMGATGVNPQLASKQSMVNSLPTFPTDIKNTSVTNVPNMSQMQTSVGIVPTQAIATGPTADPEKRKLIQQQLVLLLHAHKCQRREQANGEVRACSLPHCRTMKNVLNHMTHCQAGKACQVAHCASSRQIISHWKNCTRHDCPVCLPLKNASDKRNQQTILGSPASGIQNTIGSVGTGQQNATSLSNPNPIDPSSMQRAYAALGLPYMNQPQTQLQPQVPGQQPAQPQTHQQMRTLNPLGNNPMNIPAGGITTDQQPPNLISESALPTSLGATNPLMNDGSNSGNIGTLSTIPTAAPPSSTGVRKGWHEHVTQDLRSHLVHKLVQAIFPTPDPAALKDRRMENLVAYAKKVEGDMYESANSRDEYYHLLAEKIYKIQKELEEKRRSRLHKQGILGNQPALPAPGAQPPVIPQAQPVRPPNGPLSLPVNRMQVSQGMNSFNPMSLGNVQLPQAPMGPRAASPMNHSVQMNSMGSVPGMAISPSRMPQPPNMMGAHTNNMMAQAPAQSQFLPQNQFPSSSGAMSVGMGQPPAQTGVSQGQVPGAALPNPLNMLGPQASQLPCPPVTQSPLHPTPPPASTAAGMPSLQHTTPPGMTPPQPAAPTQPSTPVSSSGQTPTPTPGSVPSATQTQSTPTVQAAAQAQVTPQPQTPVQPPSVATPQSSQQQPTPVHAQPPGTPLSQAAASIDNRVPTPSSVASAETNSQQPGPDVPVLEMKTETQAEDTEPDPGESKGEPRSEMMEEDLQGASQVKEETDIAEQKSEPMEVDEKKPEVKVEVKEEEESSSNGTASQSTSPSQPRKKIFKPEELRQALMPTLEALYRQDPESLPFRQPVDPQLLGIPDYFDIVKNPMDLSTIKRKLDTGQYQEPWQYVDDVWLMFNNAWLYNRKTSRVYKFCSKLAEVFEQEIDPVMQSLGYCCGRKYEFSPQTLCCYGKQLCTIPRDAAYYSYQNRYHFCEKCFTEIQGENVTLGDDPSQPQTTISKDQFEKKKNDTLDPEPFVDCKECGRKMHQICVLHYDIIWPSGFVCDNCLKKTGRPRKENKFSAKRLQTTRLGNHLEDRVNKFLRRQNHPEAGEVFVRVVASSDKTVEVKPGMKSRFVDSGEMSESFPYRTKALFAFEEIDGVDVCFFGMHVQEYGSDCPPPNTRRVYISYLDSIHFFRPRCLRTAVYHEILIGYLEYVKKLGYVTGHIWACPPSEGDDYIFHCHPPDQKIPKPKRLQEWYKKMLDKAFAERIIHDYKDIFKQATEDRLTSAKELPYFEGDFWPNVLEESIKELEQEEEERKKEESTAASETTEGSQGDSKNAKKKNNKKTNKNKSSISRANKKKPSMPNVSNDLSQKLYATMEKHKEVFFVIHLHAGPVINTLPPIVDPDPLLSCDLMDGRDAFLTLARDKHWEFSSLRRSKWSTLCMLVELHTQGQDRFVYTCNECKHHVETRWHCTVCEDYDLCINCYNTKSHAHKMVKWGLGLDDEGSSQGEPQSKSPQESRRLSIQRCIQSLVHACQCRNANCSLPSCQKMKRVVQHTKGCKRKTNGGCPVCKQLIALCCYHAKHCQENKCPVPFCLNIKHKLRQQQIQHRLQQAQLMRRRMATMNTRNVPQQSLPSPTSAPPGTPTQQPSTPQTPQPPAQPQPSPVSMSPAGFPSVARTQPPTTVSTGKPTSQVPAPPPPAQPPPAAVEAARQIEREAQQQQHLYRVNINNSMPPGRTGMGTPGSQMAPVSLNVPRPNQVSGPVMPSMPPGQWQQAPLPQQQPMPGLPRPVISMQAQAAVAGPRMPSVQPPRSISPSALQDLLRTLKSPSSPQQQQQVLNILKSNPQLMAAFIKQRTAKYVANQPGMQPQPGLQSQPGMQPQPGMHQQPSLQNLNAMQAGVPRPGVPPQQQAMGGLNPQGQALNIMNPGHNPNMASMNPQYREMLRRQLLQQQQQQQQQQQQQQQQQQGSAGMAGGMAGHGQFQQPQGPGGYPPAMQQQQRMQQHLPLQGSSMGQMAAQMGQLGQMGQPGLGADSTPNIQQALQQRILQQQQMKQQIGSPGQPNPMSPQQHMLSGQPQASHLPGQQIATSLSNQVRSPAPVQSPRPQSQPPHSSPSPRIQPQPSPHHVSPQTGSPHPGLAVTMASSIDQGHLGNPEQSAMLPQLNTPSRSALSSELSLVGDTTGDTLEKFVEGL

[11] = target: Nucleosome-remodeling factor subunit BPTF (Homo sapiens, UniProt Q12830); assay: Displacement of fluorescein-labeled MS239 from recombinant human BPTF after 1 hr by fluorescence anisotropy assay; method in brief: as §3
[12] = target: SWI/SNF-related matrix-associated actin-dependent regulator of chromatin subfamily A member 4 (Homo sapiens, UniProt P51532); assay: Displacement of fluorescein-labeled MS239 from recombinant human SMARCA4 bromodomain after 1 hr by fluorescence anisotropy assay; method in brief: as §3
[13] = target: Histone acetyltransferase KAT2B (Homo sapiens, UniProt Q92831); assay: Displacement of fluorescein-labeled MS239 from recombinant human PCAF after 1 hr by fluorescence anisotropy assay; method in brief: as §3
Chain of Histone acetyltransferase KAT2B (Q92831 whole entry): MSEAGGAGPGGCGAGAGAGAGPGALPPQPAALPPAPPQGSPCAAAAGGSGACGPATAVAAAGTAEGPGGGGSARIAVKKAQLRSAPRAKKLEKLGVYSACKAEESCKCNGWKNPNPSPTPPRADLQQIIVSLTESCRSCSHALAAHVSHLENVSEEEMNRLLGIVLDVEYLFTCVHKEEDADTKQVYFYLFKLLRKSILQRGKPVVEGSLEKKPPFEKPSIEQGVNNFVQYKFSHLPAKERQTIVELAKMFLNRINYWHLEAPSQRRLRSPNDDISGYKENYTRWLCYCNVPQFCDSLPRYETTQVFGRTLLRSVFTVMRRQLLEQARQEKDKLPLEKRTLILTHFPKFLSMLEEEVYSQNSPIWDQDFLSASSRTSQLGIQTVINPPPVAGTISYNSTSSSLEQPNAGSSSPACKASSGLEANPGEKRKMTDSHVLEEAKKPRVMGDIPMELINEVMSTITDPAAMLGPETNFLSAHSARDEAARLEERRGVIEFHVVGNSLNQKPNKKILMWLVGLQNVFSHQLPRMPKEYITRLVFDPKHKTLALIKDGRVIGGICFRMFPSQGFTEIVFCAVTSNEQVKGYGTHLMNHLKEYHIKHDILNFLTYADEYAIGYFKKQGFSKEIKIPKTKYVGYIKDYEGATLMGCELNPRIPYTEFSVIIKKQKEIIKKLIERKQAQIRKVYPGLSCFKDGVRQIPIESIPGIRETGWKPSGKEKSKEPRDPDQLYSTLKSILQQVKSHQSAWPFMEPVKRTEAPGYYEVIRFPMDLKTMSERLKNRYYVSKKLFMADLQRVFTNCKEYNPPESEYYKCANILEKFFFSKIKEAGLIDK

[14] = target: T2, Bromodomain-containing protein 3; assay: Displacement of fluorescein-labeled MS574 from recombinant human BRD3 BrD2 after 1 hr by fluorescence anisotropy assay; method in brief: as §3

- IC50 [2]: 23200 nM
- inhibition [3]: Dose-dependent effect
- Ki [4]: 290 nM
- IC50 [5]: 38100 nM
- inhibition [6]: Dose-dependent effect
- Ki [7]: 440 nM
- Ki [8]: < 1430 nM
- Ki ([9]; read-out: Ki): 150 nM
- Ki ([9]; read-out: pKi (converted)): 151 nM
- Ki [10]: 5120 nM
- Ki [11]: < 1700 nM
- Ki [12]: < 6560 nM
- Ki [13]: < 3340 nM
- Ki [14]: 220 nM
Compound: Cc1cc(/N=N/c2ccc(S(=O)(=O)Nc3ccccn3)cc2)c(N)c(C)c1O
- Activity [1]: Non-toxic

From ChEMBL document CHEMBL3085768, “Structure-guided design of potent diazobenzene inhibitors for the BET bromodomains” (J Med Chem, 2013)
